The sample as a whole holds a higher share of hits than the screen did.
T cruzi intra: inhibitors of intracellular Trypanosoma cruzi; activity score (inhibition), % at 5.01 µM; intracellular Trypanosoma cruzi in host cells, plate reader; 22,000 compounds, 4.9% hits; in the data active means activity score above about 55%;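 further: parasites and compound incubated about four days before reading; 0% = median of neutral control wells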
INS-1E ATP HTS: rescue of cytokine-induced death in INS-1E beta cells. INS-1E cytokine-induced death, ATP luminescence, 48 h; normalised: neutral wells 0, positive control 100. protection from cytokine-induced ATP loss, % at 10 µM. 20,000 compounds, 0.1% hits. AID 488910;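 active means mean replicate protection from cytokine-induced ATP loss at least 50% and at least 75% of replicates each reaching 50%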
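Assay system: INS-1E rat cells / Quantity: 8000 cells per well / Medium: RPMI without phenol red, 5% FBS / Probe or stimulus: three-cytokine cocktail (IFN-γ, TNF-α, IL-1β) / Dosing: one compound concentration, pin transfer / Timing: 48 h co-treatment, 10 min post-lysis read / Technique: CellTiter-Glo luminescence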
YB-1 expression: YB-1 expression inhibition. U2OS, qRT-PCR YB-1 vs CDIP delta delta Cp, 16 h; hits give high values; zero = DMSO, each unit about twofold. delta delta Cp (YB-1 minus CDIP) (test concentration not listed). 30,000 compounds, 0.37% hits. AID 434959;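 active means delta delta Cp rounded down to an integer at or above 3, about 3 SD of DMSO wells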;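 further: higher means less YB-1 transcript or more CDIP transcript relative to DMSO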
Numbers without * were called inactive.

Results for Cc1ccc(S(=O)(=O)Nc2ccc3c(c2)C(=O)N([C@H](C)CO)C[C@H](C)[C@H](CN(C)C(=O)Nc2ccc(C(F)(F)F)cc2)OCCCC[C@@H](C)O3)cc1 ?
T cruzi intra: 63*; INS-1E ATP HTS: -9; YB-1 expression: 0.026

Results for CC(C)NC(=O)N(C)C[C@@H]1Oc2ccc(NC(=O)Nc3ccc(C(F)(F)F)cc3)cc2CC(=O)N([C@@H](C)CO)C[C@@H]1C ?
T cruzi intra: -13; INS-1E ATP HTS: 10; YB-1 expression: 0.017

Results for CC(C)NC(=O)Nc1ccc2c(c1)CC(=O)N([C@@H](C)CO)C[C@@H](C)[C@@H](CN(C)Cc1ccc(-c3ccccc3)cc1)O2 ?
T cruzi intra: 32; INS-1E ATP HTS: -24; YB-1 expression: 0.17

Results for C[C@@H]1CN([C@H](C)CO)C(=O)Cc2cc(NS(=O)(=O)c3ccccc3)ccc2O[C@H]1CN(C)Cc1ccc(C(=O)O)cc1 ?
T cruzi intra: -6; INS-1E ATP HTS: 8; YB-1 expression: 0.18

How did C[C@@H]1CN([C@@H](C)CO)C(=O)c2cc(NS(C)(=O)=O)ccc2O[C@H]1CN(C)CC1CC1 do in these assays?
T cruzi intra: 2; INS-1E ATP HTS: 7; YB-1 expression: 0.052

Results for C[C@H]1CN([C@@H](C)CO)C(=O)Cc2cc(NC(=O)C3CCCCC3)ccc2O[C@@H]1CN(C)Cc1ccc2c(c1)OCO2 ?
T cruzi intra: 66*; INS-1E ATP HTS: -11; YB-1 expression: 0.18

How did C[C@@H]1CN([C@@H](C)CO)C(=O)c2cc(NC(=O)Nc3cccc4ccccc34)ccc2O[C@H]1CN(C)Cc1ccccc1 do in these assays?
T cruzi intra: inconclusive; INS-1E ATP HTS: -15; YB-1 expression: -0.018

How did C[C@@H]1CCCCO[C@H](CN(C)Cc2ccc(C(F)(F)F)cc2)[C@@H](C)CN([C@H](C)CO)C(=O)c2cc(NS(=O)(=O)c3ccc(F)cc3)ccc2O1 do in these assays?
T cruzi intra: 56*; INS-1E ATP HTS: -10; YB-1 expression: 0.049

What do the screens show for `COc1ccc(CCC(=O)c2ccc(OC)cc2O)cc1`?
YB-1 expression: -0.28

How did CCCCc1c(-c2ccc(OC)cc2)[nH]c2nccnc12 do in these assays?
YB-1 expression: 0.043

What do the screens show for `C[C@@H]1CN([C@@H](C)CO)C(=O)c2cccc(NC(=O)c3ccc(-c4nccs4)cc3)c2O[C@@H]1CN(C)Cc1ccc(C(F)(F)F)cc1`?
T cruzi intra: 70*; INS-1E ATP HTS: -65; YB-1 expression: -0.13

Results for CC(C)NC(=O)N(C)C[C@H]1Oc2c(NS(=O)(=O)c3cn(C)cn3)cccc2C(=O)N([C@H](C)CO)C[C@@H]1C ?
T cruzi intra: -26; INS-1E ATP HTS: 11; YB-1 expression: -0.51

What do the screens show for `C[C@@H]1CN([C@H](C)CO)C(=O)Cc2cc(NC(=O)Nc3ccc4c(c3)OCO4)ccc2O[C@@H]1CN(C)C(=O)Nc1ccc2c(c1)OCO2`?
T cruzi intra: -6; INS-1E ATP HTS: 1; YB-1 expression: -0.046

How did C[C@@H]1CN([C@H](C)CO)C(=O)c2cccc(NC(=O)c3ccncc3)c2O[C@H]1CN(C)Cc1ccncc1 do in these assays?
T cruzi intra: -16; INS-1E ATP HTS: 4; YB-1 expression: 0.54

What do the screens show for `C[C@@H]1CN([C@H](C)CO)C(=O)Cc2cc(NC(=O)Nc3ccc(F)cc3)ccc2O[C@@H]1CN(C)C(=O)NC1CCCCC1`?
T cruzi intra: 0; INS-1E ATP HTS: 2; YB-1 expression: -0.24

Results for C[C@@H]1CN([C@H](C)CO)C(=O)Cc2cc(NC(=O)Nc3ccc4c(c3)OCO4)ccc2O[C@H]1CN(C)Cc1ccc(Oc2ccccc2)cc1 ?
T cruzi intra: 78*; INS-1E ATP HTS: -47; YB-1 expression: -0.27

What do the screens show for `C[C@@H]1CCCCO[C@H](CN(C)Cc2ccc(C(F)(F)F)cc2)[C@@H](C)CN([C@H](C)CO)C(=O)c2cc(NS(=O)(=O)c3cccs3)ccc2O1`?
T cruzi intra: 18; INS-1E ATP HTS: -9; YB-1 expression: 0.085

How did COc1cc(O)c(C(=O)CCc2ccc(OC)c(OC)c2)c(OC)c1 do in these assays?
YB-1 expression: 4.9*

What do the screens show for `O=C(Nc1cc2ccccc2oc1=O)c1ccc(Cl)cc1`?
YB-1 expression: 0.11

How did C[C@H](CO)N1C[C@H](C)[C@@H](CN(C)Cc2ccccc2)Oc2c(NS(C)(=O)=O)cccc2C1=O do in these assays?
T cruzi intra: 59*; INS-1E ATP HTS: 2; YB-1 expression: 0.36

Compound activity as filed in PubChem.
